High-throughput results from PubChem.
Shown are actives, neighbours in structure and some others; about 1.8% of the full set was active somewhere.
GALR2 ag: GALR2 receptor agonists, primary screen, cell-based. Galanin receptor type 2 (Homo sapiens), O43603. GALR2-expressing cells, agonist activation read-out. activation, % (test concentration not listed). actives 0.48% (n = 140,000); in the data active = activation above about 5%, passing the limit was not always enough;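 note: 0% = vehicle buffer wells and 100% = reference agonist at full effect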
Target sequence (O43603 whole entry, looked up): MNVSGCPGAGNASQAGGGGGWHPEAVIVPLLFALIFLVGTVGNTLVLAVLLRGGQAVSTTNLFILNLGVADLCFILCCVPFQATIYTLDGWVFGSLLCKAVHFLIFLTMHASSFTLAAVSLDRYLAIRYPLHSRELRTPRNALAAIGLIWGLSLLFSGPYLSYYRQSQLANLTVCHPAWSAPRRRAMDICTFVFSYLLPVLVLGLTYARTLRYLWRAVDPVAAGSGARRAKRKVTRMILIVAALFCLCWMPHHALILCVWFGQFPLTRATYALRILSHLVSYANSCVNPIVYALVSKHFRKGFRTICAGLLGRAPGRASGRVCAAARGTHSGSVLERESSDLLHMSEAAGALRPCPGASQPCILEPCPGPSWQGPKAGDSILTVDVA
EphB4 antag: EphB4-ephrin-B2 interaction antagonists, primary screen, biochemical, TNYL-RAW peptide probe, fluorescence polarization. Ephrin type-B receptor 4 (Homo sapiens), P54760. EphB4 LBD / TNYL-RAW-Alexa532 peptide. inhibition, % at 7 µM. actives 0.15% (n = 97,000). AID 720, 2007;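 active = inhibition above the screen-wide mean inhibition plus 3 SD, cut at about 15% in these data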;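 note: 0% = DMSO wells and 100% = excess unlabeled TNYL-RAW peptide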
S1P2 blocker: human S1P2 receptor antagonists, primary screen, cell-based; Sphingosine 1-phosphate receptor 2 (Homo sapiens), O95136; cell-based S1P2 antagonist assay, inhibition at 5 uM; inhibition, % at 5 µM; actives 0.21% (n = 97,000); in the data active = inhibition above about 45%;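 note: CRE beta-lactamase reporter cells expressing human S1P2 stimulated with S1P; 0% = agonist at EC80 alone and 100% = agonist plus reference antagonist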
S1P2 agonist: S1P2 receptor agonists, primary screen, cell-based | S1P2-expressing cell line, agonist reporter read-out | Sphingosine 1-phosphate receptor 2 (Homo sapiens), O95136 | actives 0.46% (n = 97,000) | activation, % at 4.5 µM; in the data active = activation above about 16%;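 note: 0% = vehicle low control and 100% = maximal reference agonist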
GALR2 antag: GALR2 antagonists in receptor-expressing cells, primary screen; Galanin receptor type 2 (Homo sapiens), O43603; actives 0.39% (n = 140,000); inhibition, % at 4 µM; antagonist mode; in the data active = inhibition above about 27%;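 note: cells stimulated with galanin 1-16 at roughly its EC80; 0% = agonist challenge control and 100% = basal control without agonist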
Rev-RRE block: HIV-1 Rev-RRE binding inhibitors, primary screen, biochemical, FRET, protein-RNA interaction. P05866. actives 0.79% (n = 97,000). inhibition, % at 8 µM. Rev peptide-RRE RNA binding. AID 704, 2007;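 active = inhibition above the screen-wide mean plus 3 SD, cut at about 35% in these data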;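 note: 0% = median DMSO wells and 100% = median Neomycin B control wells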
Target sequence (P05866 whole entry, looked up): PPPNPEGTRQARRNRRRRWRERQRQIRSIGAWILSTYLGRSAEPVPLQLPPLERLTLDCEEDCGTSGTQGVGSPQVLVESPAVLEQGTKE
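System: Cy5-labelled duplex RRE RNA binding fluorescein-labelled HIV Rev peptide; Signal: fluorescein-to-Cy5 FRET, 480 nm excitation; Also added: labelled Rev peptide; Compound: one concentration, 8 µM nominal; Buffer or medium: HEPES pH 7.5 salt buffer with EDTA; Read-out: % inhibition of FRET ratio versus controls; Schedule: 5 min preincubation and 15 min binding, 25 °C.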
GALR2 agon conf: GALR2 agonists, retest of hits, confirmation, cell-based. shares compounds with GALR2 ag. GALR2-expressing cells, agonist activation. activation, % at 5.6 µM. actives 10% (n = 460). AID 864, 2007; in the data active = activation above about 8.4%;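 note: 0% = buffer-only vehicle wells and 100% = full reference agonist response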
BLA activ ctr: activators of NFAT-driven beta-lactamase reporter, confirmation, counter-screen for GALR2 agonist project, CHO NFAT-bla cells, FRET readout. actives 10% (n = 460). activation, % at 5.6 µM. AID 865, 2007. beta-lactamase FRET activation. shares compounds with GALR2 ag;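 active = activation above the screen-wide mean activation plus 3 SD, cut at about 8% in these data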;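 note: 0% = DMSO with PBS wells and 100% = thapsigargin positive control wells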
An asterisk follows results filed as active; nt = not tested or not shown.

SMILES | GALR2 ag | EphB4 antag | S1P2 blocker | S1P2 agonist | GALR2 antag | Rev-RRE block | GALR2 agon conf | BLA activ ctr
O=C(NCc1cccnc1)/C(=C/c1ccc(-c2cccc(C(F)(F)F)c2)o1)NC(=O)c1ccccc1 | -2 | -3 | -4 | -3 | 9 | 0 | nt | nt
Cc1cc2c(c(=O)n1Cc1ccc3c(c1)OCO3)C(c1cccnc1)C(C#N)=C(N)O2 (centres undefined) | 23* | -18 | 9 | -11 | -3 | -4 | -1 | -2
Cc1ccc(-n2c(C)cc(C(=O)COc3c(CO)cc(F)cc3CO)c2C)cc1C | -1 | nt | nt | nt | -10 | nt | nt | nt
CCc1ccccc1NC(=O)CSc1nc2n[nH]c(C)c2c(=N)n1-c1ccc(OC)cc1 | -1 | nt | nt | nt | 16 | nt | nt | nt
Fc1ccc(Br)cc1C1C=C(c2ccc(Br)cc2)Nc2ncnn21 (centres undefined) | -1 | 6 | 4 | 7 | -3 | 14 | nt | nt
N#Cc1ccc(COC(=O)c2ccc(N3CCCC3)c([N+](=O)[O-])c2)cc1 | -1 | nt | nt | nt | 0 | nt | nt | nt
COc1ccc(C(O)(C(=O)NNc2ccc(C)cc2)c2cccs2)cc1 (centres undefined) | -1 | -2 | 6 | -7 | -2 | 5 | nt | nt
O=C(NCCCO)NC12CC3CC(CC(C3)C1)C2 | -1 | -6 | -19 | 0 | -18 | 3 | nt | nt
COc1cc(NC(=O)c2ccc(Cl)cc2Cl)ccc1-c1cc2ccccc2oc1=O | 13* | -6 | 23 | 4 | -14 | -7 | 6 | 2
CCOC(=O)c1cc2nc(Nc3ccc(OC)cc3)sc2s1 | 11 | -9 | -7 | 7 | 3 | 16 | 3 | 6
CC1OC2(OC1C)C(=O)Nc1ccccc12 (centres undefined) | 24* | 4 | -10 | -4 | -4 | 2 | -1 | -3
CCCCOc1ccc(C(=O)N/N=C/c2ccc(OCCN3CCCCC3)c(OC)c2)cc1 | 2 | nt | nt | nt | 2 | nt | nt | nt
CCN(CC)c1ccc2cc(S(=O)(=O)c3ccc(Cl)cc3)c(=O)oc2c1 | 43* | nt | nt | nt | -15 | nt | 16* | 29*
COc1cc(-c2noc(CCCC(=O)NC3CCCCC3)n2)cc(OC)c1OC | 26* | 7 | -3 | -6 | -5 | 7 | -1 | -1
CCC(C)c1ccc(NC(=O)C/C(C)=N/NC(=O)c2cnccn2)cc1 (centres undefined) | -2 | nt | nt | nt | -6 | nt | nt | nt
COc1ccc(C(=O)N2CCC(O)(c3ccc(F)cc3)CC2)cc1OC | 98* | 0 | -30 | -5 | -6 | 2 | 0 | -3
COc1ccccc1C(=O)N/C(=C\c1ccc2c(c1)OCO2)C(=O)NCCc1nc2ccccc2[nH]1 | 0 | nt | nt | nt | -2 | nt | nt | nt
C=CCn1c(NS(=O)(=O)c2ccccc2)c(S(=O)(=O)c2ccc(C)cc2)c2nc3ccccc3nc21 | 3 | nt | nt | nt | -7 | nt | nt | nt
Cc1ccc(NC(=O)C2C3CC4OC(=O)C2C4C3)cc1Cl (centres undefined) | 38* | -1 | -10 | -7 | 1 | 7 | 0 | 0
CCn1cc(C(=O)NCC(=O)OC)c2cc(OC)c(OC)cc2c1=O | 0 | 4 | -16 | 5 | -3 | 7 | nt | nt
CCNC(=S)N/N=C(\C)c1cccc([N+](=O)[O-])c1 | -1 | nt | nt | nt | 6 | nt | nt | nt
Cc1c(Cl)c([N+](=O)[O-])nn1CC(=O)NC12CC3CC(CC(C3)C1)C2 | 38* | 3 | -20 | -2 | -18 | 9 | 0 | 0
CC(=O)Nc1ccc(Nc2ncnc3c2cnn3-c2ccc(C)cc2C)cc1 | 76* | 2 | -1 | -7 | -5 | 10 | -1 | -2
O=C(O)CC1(c2ccccc2)C(=O)c2ccccc2C1=O | 10* | nt | nt | nt | 21 | nt | -2 | -3
CCCCNC(=O)c1ccc(Cn2c(=S)[nH]c3c([nH]c4ccc(OC)cc43)c2=O)cc1 | 10* | nt | nt | nt | 5 | nt | 3 | 0
SMILES | GALR2 ag | EphB4 antag | S1P2 blocker | S1P2 agonist | GALR2 antag | Rev-RRE block | GALR2 agon conf | BLA activ ctr
COc1ccc(N(C(=O)CCl)C(C)(C(=O)Nc2c(C)cccc2C)c2ccccn2)cc1 (centres undefined) | -2 | nt | nt | nt | 16 | nt | nt | nt
O=C(Nc1ccc(O)cc1)/C(=C\c1cccs1)NC(=O)c1ccccc1 | 8.8* | nt | nt | nt | 5 | nt | -1 | 1
O=C1NC(c2ccco2)Nc2sc3c(c21)CCN(Cc1ccccc1)C3 (centres undefined) | 16* | 4 | -10 | 9 | -8 | 70* | 0 | 1
O=C(Cc1ccc(F)cc1)N/N=C/c1ccncc1 | 0 | nt | nt | nt | 2 | nt | nt | nt
O=C(NCCc1ccccc1)c1ccc(Cl)nc1 | -2 | -1 | -6 | -7 | 13 | 7 | nt | nt
COc1cc(NC(=O)Cn2c(=O)n(-c3cccc(C)c3)c(=O)c3c(C)c(C)sc32)cc(OC)c1 | 1 | nt | nt | nt | 2 | nt | nt | nt
Cc1ccccc1C(=O)Nc1nncs1 | 26* | 0 | -13 | -5 | -3 | 2 | -1 | -3
CC(C)NC(=S)NNC(=O)C12CC3CC(CC(C3)C1)C2 | 12* | 4 | -7 | -4 | 3 | 4 | -1 | -2
O=C(Cn1c2ccccc2c(=O)c2ccccc21)Nc1cccc(F)c1 | 12* | nt | nt | nt | 0 | nt | 9.1* | 14*
O=C(CN1CCN(S(=O)(=O)c2ccc(Br)cc2)CC1)N/N=C/c1cccnc1 | -1 | nt | nt | nt | -2 | nt | nt | nt
C=CCOc1cccc(C2C(C(=O)c3ccco3)=C(O)C(=O)N2CCN(CC)CC)c1 (centres undefined) | -2 | -6 | -3 | -5 | 7 | 2 | nt | nt
S=c1[nH]nc(-c2cc3c(s2)-c2ccccc2CC3)o1 | 10 | 3 | 14 | 9 | 2 | -3 | 2 | 5
CCCCCCc1cc2cc(S(=O)(=O)c3ccc(C)cc3)c(=O)oc2cc1O | 45* | nt | nt | nt | -16 | nt | 15* | 42*
COc1cc(/C=N/NC(=O)c2ccc(COc3cc(C)ccc3C(C)C)cc2)cc(OC)c1O | 8.4* | nt | nt | nt | 0 | nt | 8 | -1
CCCCCCc1cc2cc(S(=O)(=O)c3ccc(Cl)cc3)c(=O)oc2cc1O | 20* | nt | nt | nt | -10 | nt | 15* | 46*
CN(CC(O)COc1c(F)cc(Br)cc1F)C1CCCCC1 (centres undefined) | -1 | nt | nt | nt | 4 | nt | nt | nt
Cc1nc(C#N)c(N/N=C/c2c(F)cccc2Cl)o1 | -1 | nt | nt | nt | 4 | nt | nt | nt
CCS(=O)(=O)c1nc(S(=O)(=O)c2ccc(Cl)cc2)c(N2CCc3ccccc3C2)s1 | 0 | nt | nt | nt | 5 | nt | nt | nt
